Source: PubChem BioAssay (Sanford-Burnham Center for Chemical Genomics)
Apaf1 activ: activators of human Apaf-1 apoptosome | Apaf-1 apoptosome caspase-3 activation, DEVD-Rh110 fluorescence; hits give low values | O14727 | 330,000 compounds, 0.31% hits | activity change, negative = activation, % at 20 µM | AID 489031;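 active = activity change at or below -40% at 20 µM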
Target sequence (O14727 whole entry, looked up): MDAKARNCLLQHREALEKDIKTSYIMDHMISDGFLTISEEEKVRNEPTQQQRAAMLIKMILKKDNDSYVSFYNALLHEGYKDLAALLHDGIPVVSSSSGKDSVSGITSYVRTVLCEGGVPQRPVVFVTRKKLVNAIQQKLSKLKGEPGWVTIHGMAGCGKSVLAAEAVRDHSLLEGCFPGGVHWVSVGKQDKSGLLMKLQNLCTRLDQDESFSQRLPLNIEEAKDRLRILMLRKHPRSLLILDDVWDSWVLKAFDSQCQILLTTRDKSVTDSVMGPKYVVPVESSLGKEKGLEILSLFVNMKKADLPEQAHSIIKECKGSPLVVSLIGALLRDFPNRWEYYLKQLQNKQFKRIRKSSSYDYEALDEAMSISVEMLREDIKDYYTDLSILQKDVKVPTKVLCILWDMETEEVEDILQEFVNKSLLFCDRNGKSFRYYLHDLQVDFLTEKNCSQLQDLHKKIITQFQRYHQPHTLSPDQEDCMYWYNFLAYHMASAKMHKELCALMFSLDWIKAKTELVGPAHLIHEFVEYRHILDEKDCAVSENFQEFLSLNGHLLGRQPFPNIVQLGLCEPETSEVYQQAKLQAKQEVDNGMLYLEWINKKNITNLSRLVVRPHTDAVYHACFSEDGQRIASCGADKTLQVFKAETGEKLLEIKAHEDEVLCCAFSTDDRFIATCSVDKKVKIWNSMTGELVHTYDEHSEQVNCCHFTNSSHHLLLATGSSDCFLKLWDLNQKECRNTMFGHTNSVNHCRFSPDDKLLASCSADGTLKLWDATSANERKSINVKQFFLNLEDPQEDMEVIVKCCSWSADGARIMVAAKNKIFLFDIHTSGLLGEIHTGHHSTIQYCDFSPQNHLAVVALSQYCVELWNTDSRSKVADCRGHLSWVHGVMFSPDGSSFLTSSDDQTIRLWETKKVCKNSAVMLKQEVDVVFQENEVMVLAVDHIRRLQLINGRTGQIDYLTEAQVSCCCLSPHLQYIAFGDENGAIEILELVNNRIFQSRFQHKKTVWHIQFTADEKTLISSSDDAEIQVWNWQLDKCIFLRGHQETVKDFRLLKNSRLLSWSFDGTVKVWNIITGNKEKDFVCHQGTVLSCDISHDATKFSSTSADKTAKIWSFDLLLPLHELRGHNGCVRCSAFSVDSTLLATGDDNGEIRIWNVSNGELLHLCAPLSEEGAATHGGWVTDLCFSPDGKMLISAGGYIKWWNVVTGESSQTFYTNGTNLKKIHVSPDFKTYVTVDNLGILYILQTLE
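System: Reconstituted apoptosome of Apaf-1, cytochrome c, caspase-9, procaspase-3 | Reagent: dATP, cytochrome c, and (Z-DEVD)2-Rh110 caspase-3 substrate | Times: 30 min compound preincubation and 50 min reaction, both room temperature | Detection: Caspase-3-released Rh110 fluorescence, 540 nm emission, 480 nm excitation | Measure: Caspase-3 activity via Apaf-1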
Rh110 act interf: counter-screen for Apaf-1 activators: fluorescence interference | shares compounds with Apaf1 activ | Rh110 fluorescence interference, quenched caspase reaction, Ex480/Em540 | fluorescence interference (activity change), % at 20 µM, hits read low | 980 tested, under 10 active | AID 504616;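 active = mean activity change at or below -40% when tested at 20 µM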
Apaf-1 act conf: confirmation of human Apaf-1 activators; 980 compounds, 5% hits; shares compounds with Apaf1 activ; reconstituted apoptosome caspase-3 activity, DEVD-Rh110 fluorescence; hits give low values; activity change, negative = activation, % at 20 µM;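 active = mean activity change at or below -40%, meaning activation of 40% or more, at 20 µM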
Apaf1 act interf: shows fluorescence interference in the Apaf-1 activator assay format; fluorescence interference counterscreen; 55 tested, under 10 active; shares compounds with Apaf1 activ; EC50, µM; call rule not given here
Active calls of the source: *; . = not tested or not shown. The list is a sample of the results.

SMILES	Apaf1 activ	Rh110 act interf	Apaf-1 act conf	others
COC(=O)C1=C(C)N(CC2CC2)C(=NCc2cccc(C(F)(F)F)c2)N[C@H]1c1ccccc1	57	.	.
CC1=CC(C)(C)NC(=S)N1C(C)c1ccccc1 (stereo not drawn)	-56*	-1	16
O=C(c1ccccc1)N1CCCOC1c1ccccc1 (stereo not drawn)	-67*	6	16
COc1cc([N+](=O)[O-])ccc1NC(=O)CN1CCc2cc(OC)c(OC)cc2C1	44	.	.
CC1=NN(c2ccc(N)cc2)C(=O)C1	53	.	.
Cc1ncc([N+](=O)[O-])n1CCN1C(=O)c2ccccc2C1=O	-144*	-3	9
O=C1C(Cl)=C(NCCN2CCOCC2)C(=O)c2ccccc21	46	.	.
CCN(CC)c1ccc(/C=N/N2CCN(Cc3ccccc3)CC2)c(O)c1	-50*	0	14
Cc1c(C(=O)Nc2ccncc2)sc2nc(-c3ccc(F)cc3)cn12	-44*	7	-27
Cc1nnc(N/N=C/c2cccc(OCc3ccc(Cl)c(Cl)c3)c2)n1N	77	.	.
CCCN(CC(=O)Nc1ccccc1C)C(=O)C1CCN(c2ncnc3sc(C)c(C)c23)CC1	49	.	.
CCOC(=O)C1=C(C)OC2(O)c3ccccc3C(=O)C12O (stereo not drawn)	88	.	.
COC(=O)c1ccc(/C=C2/SC(=S)N(CCCC(=O)Nc3ccc(O)cc3)C2=O)cc1	-67*	-1	-27
Cc1ccc(S(=O)(=O)N2CCN(c3ccc([N+](=O)[O-])c4cccnc34)CC2)cc1	47	.	.
CCOc1cc(/C=C/C(=O)Nc2ccc(C(=O)NCCN(CC)CC)cc2)ccc1OCC(C)C	47	.	.	Apaf1 act interf=>100
O=C1Cc2cc([N+](=O)[O-])ccc2N1c1c(Cl)cccc1Cl	43	.	.
COc1ccc(-c2nc3nc(C)c(Cc4ccccc4)c(=O)n3[nH]2)cc1	49	.	.	Apaf1 act interf=>100
COc1ccccc1C(CNC(=O)c1ccc(S(=O)(=O)NCc2ccco2)cc1)N(C)C (stereo not drawn)	-53*	12	6
COC(=O)CCCC1=CC2=C(c3ccccc3)C(=O)C(C)(OC(=O)C3CCCC3)C(=O)C2=CN1CC(C)C (stereo not drawn)	41	.	.
COc1ccccc1N1CCN(Cc2nc(-c3ccc(F)cc3)oc2C)CC1	-236*	5	13
C=C(C)C(=O)Nc1cccc(C2=NOC3(C2)C[C@H](C(N)=O)N(C(=O)c2ccccc2)C3)c1 (stereo partly drawn)	-64*	-7	-59*	Apaf1 act interf=>100
CCc1ccccc1NC(=O)CCS(=O)(=O)c1ccc(OC)cc1	-117*	0	-3
COc1ccc(-c2cc(=O)oc3cc(OCC(=O)Nc4ccc(CCO)cc4)ccc23)cc1	-55*	0	-20
CN1CCN(S(=O)(=O)c2ccc(SCCOc3ccc(Cl)cc3)nc2)CC1	51	.	.
Cc1ccccc1N=Cc1cccc(O)c1O	74	.	.
SMILES	Apaf1 activ	Rh110 act interf	Apaf-1 act conf	others
CCN(CC)c1ccc(N=Cc2ccc([N+](=O)[O-])o2)cc1	56	.	.
O=C1c2ccccc2C(=O)c2[nH]c(=O)[nH]c21	80	.	.
CCN(CC)C(=O)[C@H]1CC(CC(=O)NC/C=C(\C)CCC=C(C)C)C(=O)N2CCc3c([nH]c4ccc(OC)cc34)[C@]12C (stereo partly drawn)	42	.	.
COc1ccccc1N1C(C)=CC(=C(C#N)c2nc3ccccc3s2)C=C1C	56	.	.
C=C(C)C(=O)Nc1cccc(C2=NOC3(C2)C[C@H](C(N)=O)N(C(=O)COc2ccc(Cl)cc2)C3)c1 (stereo partly drawn)	-344*	0	-127*	Apaf1 act interf=>100
Cn1c(-c2sccc2OCc2ccccc2)n[nH]c1=S	-289*	.	.
COC(=O)c1cccc(-c2ccc(C(c3c(C)[nH][nH]c3=O)c3c(C)[nH][nH]c3=O)o2)c1	81	.	.
O=C(c1ccccc1)N1CCCC(c2ccc(Cl)cc2)=N1	-41*	19	15
COCCCn1c(=O)c2sccc2n(Cc2ccccc2C)c1=O	60	.	.
CN(C(=S)Nc1ccc(SC(F)F)cc1)c1ccc(O)cc1	70	.	.
Cc1ccccc1Nc1cc2ccccc2c(=O)[nH]1	96	.	.
Cc1ccccc1OCCNc1cc(N2CC(C)NC(C)C2)ccc1[N+](=O)[O-] (stereo not drawn)	56	.	.
COC(=O)c1ccc(N2CC3CNC(=O)C2(C(=O)OC)N3C)cc1 (stereo not drawn)	-6	.	.
Fc1ccc(NC(=S)Nc2cccc3ccccc23)cc1	85	.	.
C[C@]12C=CC(=O)C=C1CC[C@@H]1C2=CC[C@]2(C)[C@@H](C(=O)CN3CCN(c4cc(N5CCCC5)nc(N5CCCC5)n4)CC3)CC[C@@H]12	87	.	.
Cc1nc2c(=O)[nH]c(=S)n(C)c2nc1C	-263*	9	17
Cc1cccc(C)c1NC(=O)Cn1cc(C=O)c2ccccc21	-251*	0	-43*	Apaf1 act interf=>100
COC(=O)c1c(N)n(CCCN2CCOCC2)c2nc3ccccc3nc12	-72*	2	13
CCCCCC#CCC#CCC#CCC#CCCCC(=O)O	41	.	.
c1ccc(-c2c(-c3ccccc3)n(Cc3ccco3)c3ncnc(NCCCn4ccnc4)c23)cc1	42	.	.
Cc1cccc(NC(=O)c2ccccc2OCC(=O)N2CCOCC2)c1C	-546*	20	14
Cc1cccc(CC(=O)Nc2ccon2)c1	-278*	6	8
CC(=O)c1cc(C#N)c(Oc2cccc(C(F)(F)F)c2)nc1C	-151*	9	3
Oc1ccc(/C=N/Nc2cc(N3CCCC3)nc(N3CCCC3)n2)cc1	97	.	.
Cc1ccc(C(=O)N/N=C/c2ccc(-c3ccc(Br)cc3[N+](=O)[O-])o2)o1	42	.	.
SMILES	Apaf1 activ	Rh110 act interf	Apaf-1 act conf	others
CC(C)C(=O)Nc1cccc(-c2cn3ccsc3n2)c1	67	.	.
CC1=NN(c2ccc(C)cc2C)C(=O)C1C(c1ccccc1)C1C(=O)N(c2ccc(C)cc2C)N=C1C (stereo not drawn)	67	.	.
Nc1cc(S(=O)(=O)O)cc([N+](=O)[O-])c1O	-110*	-5	4
CCC(CO)Oc1cc(NCc2cccc(Cl)c2)c2ncn(C(C)C)c2c1 (stereo not drawn)	73	.	.
COc1ccc(NS(=O)(=O)c2cc(C(=O)N3CCC3)ccc2C)cc1	48	.	.
N#C/C(=C/c1cn(-c2ccccc2)nc1-c1cccc(OCc2ccc(F)cc2)c1)C(=O)NCCCn1ccnc1	44	.	.
Cc1ccccc1-c1cc2c(nn1)-c1ccccc1C2=O	97	.	.
